Screening data deposited in PubChem BioAssay by several laboratories.
A selection: hits, their analogues and other compounds. The true share with any hit is near 4.5%.
MrgX1 ag = activates human MrgX1 receptor signaling | MrgX1-HEK293 cells, Fluo-4 calcium fluorescence, agonist mode; active compounds read high | B-score at 10 µM | 0.44% of 310,000 active;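 active means calcium response B-score plate-corrected fluorescence ratio at least 3 library SD, with starting fluorescence B-score inside 5 SD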
Target sequence (Q96LB2 whole entry, looked up): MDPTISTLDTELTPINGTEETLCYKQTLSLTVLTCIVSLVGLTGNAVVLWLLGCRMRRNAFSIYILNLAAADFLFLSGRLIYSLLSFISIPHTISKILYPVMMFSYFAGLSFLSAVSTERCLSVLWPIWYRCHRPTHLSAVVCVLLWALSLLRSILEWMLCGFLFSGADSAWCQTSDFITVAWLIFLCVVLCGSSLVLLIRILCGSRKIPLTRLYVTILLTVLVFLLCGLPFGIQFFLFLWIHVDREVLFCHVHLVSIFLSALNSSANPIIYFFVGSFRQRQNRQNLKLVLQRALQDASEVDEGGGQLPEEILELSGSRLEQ
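System: HEK293 cells stably expressing human MrgX1 receptor; Dosing: test compound in the initial addition of three; Schedule: overnight plating, then 30 min 37 °C plus 30 min room-temperature dye loading; Detection: kinetic calcium dye fluorescence, Fluo-4 NW; Controls: per-plate positive and negative controls for Z′ factor.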
RGS4 inh = inhibitors of human RGS4; AID 463165; HEK293 M3R/RGS4 inducible, Fluo-4 calcium flux; active compounds read high; triggered by carbachol at its EC20; B-score at 10 µM; P49798; 0.45% of 310,000 active;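 active means B-score, a plate-corrected calcium signal, over three deviations above library mean, with baseline fluorescence within five deviations of library mean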;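 further: RGS4 expression induced by doxycycline in cells with stable M3 receptor; B-score is computed from the integrated fluorescence ratio over baseline after carbachol; higher B-score means a larger calcium signal and so more RGS4 inhibition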
Target sequence (P49798 whole entry, looked up): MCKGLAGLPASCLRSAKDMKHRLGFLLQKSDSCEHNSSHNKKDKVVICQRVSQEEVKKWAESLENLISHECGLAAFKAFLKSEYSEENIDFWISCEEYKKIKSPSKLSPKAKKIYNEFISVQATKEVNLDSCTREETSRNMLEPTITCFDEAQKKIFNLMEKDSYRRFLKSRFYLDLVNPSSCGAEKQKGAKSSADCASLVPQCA
MrgX1 allo act = allosterically activates human MrgX1 receptor signaling. Q96LB2. 0.63% of 310,000 active. AID 588675. MrgX1-HEK293, Fluo-4 calcium flux, FDSS; active compounds read high. B-score at 10 µM;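 active means plate-corrected calcium response at least 3 library SD above typical, normal starting fluorescence, not activating the receptor alone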;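 further: compound read alongside a low EC10 to EC30 dose of BAM8-22 agonist; peak minus trough fluorescence over baseline measured at the second addition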
PHOSPHO1 inh = inhibitors of human PHOSPHO1 phosphatase; 1.1% of 290,000 active; recombinant PHOSPHO1, absorbance phosphatase assay; Q8TCT1; inhibition, % at 13.3 µM; AID 1565; in the data active means inhibition above about 60%
RGS4 act = RGS4 potentiation or activation; HEK293 M3R/inducible RGS4, carbachol calcium flux Fluo4; active compounds read low; B-score at 10 µM; 0.92% of 310,000 active;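 active means B-score of the integrated calcium signal more than 4 SD below the library mean, with starting fluorescence not abnormally high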;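 further: negative B-score means reduced calcium response which marks RGS4 activation or potentiation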
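test system = HEK293 cells with stable M3R and inducible RGS4 | schedule = recording 10 s baseline at 1 Hz, 100 s post-agonist | technique = Fluo4-AM (2 µM) calcium-flux fluorescence, kinetic read | measure = Agonist-evoked peak-minus-minimum fluorescence over baseline, integrated ratio, B score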
MrgX1 antag = antagonists of human MrgX1 receptor; B-score at 10 µM; MRGX1-HEK293 calcium flux, Fluo-4, BAM8-22 antagonism; active compounds read low; 1.3% of 310,000 active; Q96LB2;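 active means calcium-response B-score plate-corrected more than 3 library SD below zero, starting fluorescence within 5 deviations, no agonist response on first addition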;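 further: peak minus trough fluorescence over baseline after final BAM8-22 challenge near maximal dose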
MrgX1 ant reconf = confirmation of human MrgX1 receptor antagonists; shares compounds with MrgX1 antag; remaining BAM8-22 calcium response % of control (active compounds read low), % at 10 µM; 19% of 2,300 active; MrgX1-HEK293, BAM8-22 calcium flux, Fluo-4; active compounds read low;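 active means remaining agonist calcium response no higher than 100% minus 3 SD of agonist-only control wells, with starting fluorescence near control levels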;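 further: agonist BAM8-22 given at a near maximal EC90 to ECmax level; peak minus minimum fluorescence divided by baseline after agonist addition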
HEK293 Ca flux = activity in parental HEK293 cells lacking MrgX1. 2% of 4,000 active. Fluo-4 calcium fluorescence, FDSS. AID 624111. shares compounds with MrgX1 antag. fluorescence ratio F(max-min)/F0 at 10 µM;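 active means duplicate-averaged calcium fluorescence ratio at least three times the standard deviation of buffer wells, a nonspecific response in parental cells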
HEK293 Ca counter = activity in parental HEK293 cells without MrgX1; shares compounds with MrgX1 antag; parental HEK293 calcium flux, Fluo-4 fluorescence ratio; active compounds read high; fluorescence ratio F(max-min)/F0 at 10 µM; 0.4% of 4,000 active;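 active means calcium fluorescence ratio, averaged over duplicates, at least 3 SD of the buffer-well ratio, meaning a nonspecific response in receptor-free cells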;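 further: untransfected parental HEK293 lacking MrgX1 used as counterscreen for MrgX1 allosteric activators; fluorescence change taken during the second addition on a kinetic imager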
HEK293 Ca cntr2 = counter-screen for MrgX1 activators: effect in parental HEK293 cells; shares compounds with MrgX1 antag; Fluo-4 calcium fluorescence (FDSS); active compounds read high; fluorescence ratio F(max-min)/F0 at 10 µM; 8.7% of 4,000 active;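 active means calcium fluorescence ratio at least three times the spread of buffer wells, meaning a non-specific response in parental cells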
* = called active by the depositor; i = inactive; . = no result shown.

SMILES	MrgX1 ag	RGS4 inh	MrgX1 allo act	PHOSPHO1 inh	RGS4 act	MrgX1 antag	MrgX1 ant reconf	HEK293 Ca flux	HEK293 Ca counter	HEK293 Ca cntr2
CCCn1c(SCC(=O)Nc2ccc3c(c2)OCCO3)nnc1-c1ccco1	i	i	i	6	i	i	.	.	.	.
CCOC(=O)CN1C(=O)C(C)(C)Oc2ccc(C(=O)NC(C)(C)CC)cc21	i	i	i	18	i	-5.3*	i	i	i	i
O=[N+]([O-])c1ccc(N=Nc2ncc[nH]2)cc1	i	i	i	33	i	i	.	.	.	.
COC(=O)c1ccc(C2C(C(=O)c3cc4ccccc4o3)=C(O)C(=O)N2c2cc(C)on2)cc1 (stereo not drawn)	i	i	i	13	i	-5.2*	82%*	i	i	i
Cc1cc(C)nc(NC(=O)c2c(F)c(F)c(F)c(C(=O)Nc3cc(C)cc(C)n3)c2F)c1	i	i	i	.	i	i	.	.	.	.
CN1CCC(N(C)S(=O)(=O)c2ccc(NC(=O)COc3ccc(F)cc3Cl)cc2)CC1	i	i	i	8	i	i	.	.	.	.
O=C(NC(=S)Nc1ccccn1)c1cncc(Br)c1	i	i	i	-7	i	i	.	.	.	.
COc1ccc(C(c2c(O)nc(SC)n(C)c2=O)c2c(O)nc(SC)n(C)c2=O)cc1O	i	i	i	-32	i	-7.3*	i	i	i	i
Cc1nnc(NC(=O)CSc2ccc(-c3cccnc3)nn2)s1	i	i	i	-20	i	-5.6*	i	i	i	i
CCO[C@H]1OC(C(=O)N2CCOCC2)=C[C@@H](c2ccc(Br)cc2)[C@@H]1CCCO	i	i	i	48	i	i	.	.	.	.
O=C(Nc1ccc(F)cc1F)c1cc(-c2ccco2)on1	i	i	i	1	i	i	.	.	.	.
N#CC(C#N)=C1C=CC=CN1/C(=C\c1ccco1)C(=O)c1ccccc1	i	.	i	0	.	i	.	.	.	.
Cc1cccc(-n2c(Cc3cc(=O)[nH]c(=O)[nH]3)nnc2SCC(=O)N2CCc3ccccc32)c1	i	i	i	-22	i	i	.	.	.	.
Cc1ccc(S(=O)(=O)NC(C)(C)CSc2ncccn2)cc1	i	i	i	41	i	-9.9*	i	i	i	i
Nc1nonc1-c1nc2ccccc2n1CC(=O)N1CCCCC1	i	i	i	9	i	-5.4*	i	i	i	i
COCCN1C(=O)/C(=C/c2ccc(N3CCCC3)cc2)SC1=S	i	i	i	-12	i	-12*	i	i	i	i
COc1cccc2c1cc1c(=O)n(CC(=O)NCCCN3CCCCC3)nc(C)n12	i	i	i	42	i	i	.	.	.	.
CCOc1ccc(NC(=O)CN2C(=O)COc3ccc(S(=O)(=O)N4CCCCC4)cc32)cc1	i	i	i	30	i	i	.	.	.	.
Cc1noc(C)c1C(=O)Nc1nccs1	i	i	i	27	i	i	.	.	.	.
COC(=O)CN(C#N)c1nc(NCc2ccccc2)nc(OC)n1	i	i	i	46	i	i	.	.	.	.
O=C(CCN1C(=O)c2ccccc2C1=O)Nc1sc2c(c1C(=O)NCc1ccco1)CCCC2	i	i	i	2	i	-4.9*	i	i	i	i
CCCOc1ccc(C(=O)Nc2ccc(N(C)C)cc2)cc1	i	i	i	11	i	i	.	.	.	.
CC(C)c1cc2c(c(O)c1O)[C@@]13CCCC(C)(C)C1CC2OC3=O (stereo partly drawn)	i	i	i	-127	i	-4.5*	76%*	i	i	i
Cc1ccc(NC(=O)N2CCN(C(=O)C3CCCO3)CC2)cc1 (stereo not drawn)	i	i	i	22	i	-5.9*	i	i	i	i
CCOc1ccc(NC(=O)CS(=O)(=O)c2cn(C)c3ccccc23)cc1	i	i	i	2	i	-8*	i	i	i	i
SMILES	MrgX1 ag	RGS4 inh	MrgX1 allo act	PHOSPHO1 inh	RGS4 act	MrgX1 antag	MrgX1 ant reconf	HEK293 Ca flux	HEK293 Ca counter	HEK293 Ca cntr2
CCN(CC)S(=O)(=O)c1cc(NC(=O)CN2C(=O)NC3(CCCc4ccccc43)C2=O)ccc1C (stereo not drawn)	i	i	i	5	i	-6.1*	85%*	i	i	i
CC(C)[C@H]1COCCS(=O)(=O)N1Cc1ccccc1F	i	i	i	.	i	-5.3*	i	i	i	i
O=C(NCc1nnc(SCC(=O)N2CCN(c3ccccc3)CC2)o1)c1c(F)cccc1F	i	i	i	19	i	-5.7*	i	i	i	i
CCCCCC(=O)Nc1ccc(-c2csc(N)n2)cc1	i	i	i	56	i	i	.	.	.	.
CC(=O)NC(CC(=O)NCCc1ccccc1)c1ccccc1 (stereo not drawn)	i	i	i	17	i	-4.9*	i	i	i	i
COc1ccc(CC(=O)NC(C)c2ccc(S(N)(=O)=O)cc2)cc1S(=O)(=O)N1CCOCC1 (stereo not drawn)	i	i	i	4	i	-9.3*	i	i	i	i
Cc1ccc(-c2nnc3n2CCCCC3)cc1	i	i	i	7	i	i	.	.	.	.
O=C(CCC1CCCC1)NCCCN1CCOCC1	i	i	i	2	i	-6.9*	i	i	i	i
O=C(O)C1CC=CCC1C(=O)Nc1cccnc1 (stereo not drawn)	i	i	i	-1	i	i	.	.	.	.
COCCCn1c(O)c(/C=C2\N=C(C#N)C(=Nc3ccc(C)cc3)O2)sc1=S	i	i	i	20	i	-11*	i	i	i	i
CCOC(=O)CC1C(=O)NCCN1S(=O)(=O)c1ccc(F)cc1 (stereo not drawn)	i	i	i	29	i	i	.	.	.	.
CCCCCOC(=O)Cc1c(O)c2ccccc2[nH]c1=O	i	i	i	2	i	-7.9*	i	i	i	i
